Values after ≈ are worked out from the molar mass of the structure shown.
Key:
Format in all cases: functional
Escherichia coli [1] = assay: Antibacterial activity against extended-spectrum beta-lactamase producing Escherichia coli isolate 209285 after 18 hrs in presence of BPL by CLSI broth microdilution method; conditions: isolate 209285, 18 h
Procedure, shortened: (§1)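 CLSI broth microdilution against clinical isolates (ESBL E. coli, KPC-2 MDR K. pneumoniae, IMP-4 MDR P. aeruginosa; five per species). Iron limitation: Mueller-Hinton broth supplemented with 16 mg/liter 2,2'-bipyridyl to complex iron and induce iron uptake systems. Read-out: MIC.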

Pseudomonas aeruginosa [2] = assay: Antibacterial activity against IMP-4 producing Pseudomonas aeruginosa isolate 209471 after 18 hrs in presence of BPL by CLSI broth microdilution method; conditions: isolate 209471, 18 h; procedure, shortened: as §1
Klebsiella pneumoniae [3] = assay: Selectivity index, ratio of MIC for against KPC-2 producing Klebsiella pneumoniae isolate 212423 to MIC for against KPC-2 producing Klebsiella pneumoniae isolate 212423 in presence of BPL
Klebsiella pneumoniae [4] = assay: Selectivity index, ratio of MIC for against KPC-2 producing Klebsiella pneumoniae isolate 209632 to MIC for against KPC-2 producing Klebsiella pneumoniae isolate 209632 in presence of BPL
Klebsiella pneumoniae [5] = assay: Antibacterial activity against KPC-2 producing Klebsiella pneumoniae isolate 209632 after 18 hrs by CLSI broth microdilution method; conditions: isolate 209632, 18 h
Klebsiella pneumoniae [6] = assay: Antibacterial activity against KPC-2 producing Klebsiella pneumoniae isolate 212423 after 18 hrs in presence of BPL by CLSI broth microdilution method; conditions: isolate 212423, 18 h; procedure, shortened: as §1
Pseudomonas aeruginosa [7] = assay: Antibacterial activity against IMP-4 producing Pseudomonas aeruginosa isolate 207272 after 18 hrs by CLSI broth microdilution method; conditions: isolate 207272, 18 h
Escherichia coli [8] = assay: Antibacterial activity against extended-spectrum beta-lactamase producing Escherichia coli isolate 106342 after 18 hrs by CLSI broth microdilution method; conditions: isolate 106342, 18 h
Klebsiella pneumoniae [9] = assay: Antibacterial activity against KPC-2 producing Klebsiella pneumoniae isolate 212229 after 18 hrs in presence of BPL by CLSI broth microdilution method; conditions: isolate 212229, 18 h; procedure, shortened: as §1
Pseudomonas aeruginosa [10] = assay: Selectivity index, ratio of MIC for against IMP-4 producing Pseudomonas aeruginosa isolate 207272 to MIC for against IMP-4 producing Pseudomonas aeruginosa isolate 207272 in presence of BPL
Klebsiella pneumoniae [11] = assay: Antibacterial activity against KPC-2 producing Klebsiella pneumoniae isolate 209632 after 18 hrs in presence of BPL by CLSI broth microdilution method; conditions: isolate 209632, 18 h; procedure, shortened: as §1
Pseudomonas aeruginosa [12] = assay: Antibacterial activity against IMP-4 producing Pseudomonas aeruginosa isolate 208247 after 18 hrs in presence of BPL by CLSI broth microdilution method; conditions: isolate 208247, 18 h; procedure, shortened: as §1
Escherichia coli [13] = assay: Antibacterial activity against Escherichia coli isolate 210737 after 18 hrs in presence of BPL by CLSI broth microdilution method; conditions: isolate 210737, 18 h; procedure, shortened: as §1
Pseudomonas aeruginosa [14] = assay: Selectivity index, ratio of MIC for against IMP-4 producing Pseudomonas aeruginosa isolate 209471 to MIC for against IMP-4 producing Pseudomonas aeruginosa isolate 209471 in presence of BPL
Escherichia coli [15] = assay: Selectivity index, ratio of MIC for against Escherichia coli isolate 210737 to MIC for Escherichia coli isolate 210737 in presence of BPL
Pseudomonas aeruginosa [16] = assay: Selectivity index, ratio of MIC for against IMP-4 producing Pseudomonas aeruginosa isolate 209321 to MIC for against IMP-4 producing Pseudomonas aeruginosa isolate 209321 in presence of BPL
Escherichia coli [17] = assay: Antibacterial activity against extended-spectrum beta-lactamase producing Escherichia coli isolate 208687 after 18 hrs by CLSI broth microdilution method; conditions: isolate 208687, 18 h
Escherichia coli [18] = assay: Selectivity index, ratio of MIC for against extended-spectrum beta-lactamase producing Escherichia coli isolate 106342 to MIC for extended-spectrum beta-lactamase producing Escherichia coli isolate 106342 in presence of BPL
Pseudomonas aeruginosa [19] = assay: Selectivity index, ratio of MIC for against IMP-4 producing Pseudomonas aeruginosa isolate 212886 to MIC for against IMP-4 producing Pseudomonas aeruginosa isolate 212886 in presence of BPL
Escherichia coli [20] = assay: Selectivity index, ratio of MIC for against extended-spectrum beta-lactamase producing Escherichia coli isolate 209285 to MIC for extended-spectrum beta-lactamase producing Escherichia coli isolate 209285 in presence of BPL
Klebsiella pneumoniae [21] = assay: Antibacterial activity against KPC-2 producing Klebsiella pneumoniae isolate 209735 after 18 hrs by CLSI broth microdilution method; conditions: isolate 209735, 18 h
Klebsiella pneumoniae [22] = assay: Antibacterial activity against KPC-2 producing Klebsiella pneumoniae isolate 209735 after 18 hrs in presence of BPL by CLSI broth microdilution method; conditions: isolate 209735, 18 h; procedure, shortened: as §1
Pseudomonas aeruginosa [23] = assay: Antibacterial activity against IMP-4 producing Pseudomonas aeruginosa isolate 207272 after 18 hrs in presence of BPL by CLSI broth microdilution method; conditions: isolate 207272, 18 h; procedure, shortened: as §1
Escherichia coli [24] = assay: Antibacterial activity against extended-spectrum beta-lactamase producing Escherichia coli isolate 208687 after 18 hrs in presence of BPL by CLSI broth microdilution method; conditions: isolate 208687, 18 h; procedure, shortened: as §1
Escherichia coli [25] = assay: Antibacterial activity against extended-spectrum beta-lactamase producing Escherichia coli isolate 209285 after 18 hrs by CLSI broth microdilution method; conditions: isolate 209285, 18 h
Pseudomonas aeruginosa [26] = assay: Antibacterial activity against IMP-4 producing Pseudomonas aeruginosa isolate 209321 after 18 hrs in presence of BPL by CLSI broth microdilution method; conditions: isolate 209321, 18 h; procedure, shortened: as §1
Pseudomonas aeruginosa [27] = assay: Antibacterial activity against IMP-4 producing Pseudomonas aeruginosa isolate 212886 after 18 hrs in presence of BPL by CLSI broth microdilution method; conditions: isolate 212886, 18 h; procedure, shortened: as §1
Escherichia coli [28] = assay: Antibacterial activity against Escherichia coli isolate 210737 after 18 hrs by CLSI broth microdilution method; conditions: isolate 210737, 18 h
Klebsiella pneumoniae [29] = assay: Antibacterial activity against KPC-2 producing Klebsiella pneumoniae isolate 212423 after 18 hrs by CLSI broth microdilution method; conditions: isolate 212423, 18 h
Escherichia coli [30] = assay: Antibacterial activity against extended-spectrum beta-lactamase producing Escherichia coli isolate 212648 after 18 hrs in presence of BPL by CLSI broth microdilution method; conditions: isolate 212648, 18 h; procedure, shortened: as §1
Klebsiella pneumoniae [31] = assay: Antibacterial activity against KPC-2 producing Klebsiella pneumoniae isolate 212232 after 18 hrs by CLSI broth microdilution method; conditions: isolate 212232, 18 h
Escherichia coli [32] = assay: Selectivity index, ratio of MIC for against extended-spectrum beta-lactamase producing Escherichia coli isolate 208687 to MIC for extended-spectrum beta-lactamase producing Escherichia coli isolate 208687 in presence of BPL
Escherichia coli [33] = assay: Antibacterial activity against extended-spectrum beta-lactamase producing Escherichia coli isolate 212648 after 18 hrs by CLSI broth microdilution method; conditions: isolate 212648, 18 h
Klebsiella pneumoniae [34] = assay: Selectivity index, ratio of MIC for against KPC-2 producing Klebsiella pneumoniae isolate 212232 to MIC for against KPC-2 producing Klebsiella pneumoniae isolate 212232 in presence of BPL
Pseudomonas aeruginosa [35] = assay: Selectivity index, ratio of MIC for against IMP-4 producing Pseudomonas aeruginosa isolate 208247 to MIC for against IMP-4 producing Pseudomonas aeruginosa isolate 208247 in presence of BPL
Klebsiella pneumoniae [36] = assay: Selectivity index, ratio of MIC for against KPC-2 producing Klebsiella pneumoniae isolate 212229 to MIC for against KPC-2 producing Klebsiella pneumoniae isolate 212229 in presence of BPL
Pseudomonas aeruginosa [37] = assay: Antibacterial activity against IMP-4 producing Pseudomonas aeruginosa isolate 209321 after 18 hrs by CLSI broth microdilution method; conditions: isolate 209321, 18 h
Pseudomonas aeruginosa [38] = assay: Antibacterial activity against IMP-4 producing Pseudomonas aeruginosa isolate 212886 after 18 hrs by CLSI broth microdilution method; conditions: isolate 212886, 18 h
Klebsiella pneumoniae [39] = assay: Antibacterial activity against KPC-2 producing Klebsiella pneumoniae isolate 212232 after 18 hrs in presence of BPL by CLSI broth microdilution method; conditions: isolate 212232, 18 h; procedure, shortened: as §1
Escherichia coli [40] = assay: Antibacterial activity against extended-spectrum beta-lactamase producing Escherichia coli isolate 106342 after 18 hrs in presence of BPL by CLSI broth microdilution method; conditions: isolate 106342, 18 h; procedure, shortened: as §1
Klebsiella pneumoniae [41] = assay: Selectivity index, ratio of MIC for against KPC-2 producing Klebsiella pneumoniae isolate 209735 to MIC for against KPC-2 producing Klebsiella pneumoniae isolate 209735 in presence of BPL
Escherichia coli [42] = assay: Selectivity index, ratio of MIC for against extended-spectrum beta-lactamase producing Escherichia coli isolate 212648 to MIC for extended-spectrum beta-lactamase producing Escherichia coli isolate 212648 in presence of BPL
Pseudomonas aeruginosa [43] = assay: Antibacterial activity against IMP-4 producing Pseudomonas aeruginosa isolate 208247 after 18 hrs by CLSI broth microdilution method; conditions: isolate 208247, 18 h
Klebsiella pneumoniae [44] = assay: Antibacterial activity against KPC-2 producing Klebsiella pneumoniae isolate 212229 after 18 hrs by CLSI broth microdilution method; conditions: isolate 212229, 18 h
Pseudomonas aeruginosa [45] = assay: Antibacterial activity against IMP-4 producing Pseudomonas aeruginosa isolate 209471 after 18 hrs by CLSI broth microdilution method; conditions: isolate 209471, 18 h

Structure (SMILES): COC[C@@H]1[C@H](NC(=O)/C(=N\OC(c2cc(=O)c(O)cn2O)C(C)C)c2csc(N)n2)C(=O)N1S(=O)(=O)O (stereo not given in full)
- MIC (Escherichia coli [1]): 0.125 µg/mL
- MIC (Pseudomonas aeruginosa [2]): 8 µg/mL
- Selectivity Index (Klebsiella pneumoniae [3]): 2
- Selectivity Index (Klebsiella pneumoniae [4]): 4
- MIC (Klebsiella pneumoniae [5]): 4 µg/mL (≈ 7.14 µM)
- MIC (Klebsiella pneumoniae [6]): 0.25 µg/mL
- MIC (Pseudomonas aeruginosa [7]): 8 µg/mL (≈ 14.3 µM)
- MIC (Escherichia coli [8]): 0.5 µg/mL (≈ 0.892 µM)
- MIC (Klebsiella pneumoniae [9]): 0.125 µg/mL
- Selectivity Index (Pseudomonas aeruginosa [10]): 1
- MIC (Klebsiella pneumoniae [11]): 1 µg/mL
- MIC (Pseudomonas aeruginosa [12]): 8 µg/mL
- MIC (Escherichia coli [13]): 0.5 µg/mL
- Selectivity Index (Pseudomonas aeruginosa [14]): 2
- Selectivity Index (Escherichia coli [15]): 1
- Selectivity Index (Pseudomonas aeruginosa [16]): 1
- MIC (Escherichia coli [17]): 0.5 µg/mL (≈ 0.892 µM)
- Selectivity Index (Escherichia coli [18]): 2
- Selectivity Index (Pseudomonas aeruginosa [19]): 1
- Selectivity Index (Escherichia coli [20]): 4
- MIC (Klebsiella pneumoniae [21]): 16 µg/mL (≈ 28.5 µM)
- MIC (Klebsiella pneumoniae [22]): 4 µg/mL
- MIC (Pseudomonas aeruginosa [23]): 8 µg/mL
- MIC (Escherichia coli [24]): 0.25 µg/mL
- MIC (Escherichia coli [25]): 0.5 µg/mL (≈ 0.892 µM)
- MIC (Pseudomonas aeruginosa [26]): 16 µg/mL
- MIC (Pseudomonas aeruginosa [27]): 16 µg/mL
- MIC (Escherichia coli [28]): 0.5 µg/mL (≈ 0.892 µM)
- MIC (Klebsiella pneumoniae [29]): 0.5 µg/mL (≈ 0.892 µM)
- MIC (Escherichia coli [30]): 0.25 µg/mL
- MIC (Klebsiella pneumoniae [31]): 4 µg/mL (≈ 7.14 µM)
- Selectivity Index (Escherichia coli [32]): 2
- MIC (Escherichia coli [33]): 1 µg/mL (≈ 1.78 µM)
- Selectivity Index (Klebsiella pneumoniae [34]): 8
- Selectivity Index (Pseudomonas aeruginosa [35]): 1
- Selectivity Index (Klebsiella pneumoniae [36]): 4
- MIC (Pseudomonas aeruginosa [37]): 16 µg/mL (≈ 28.5 µM)
- MIC (Pseudomonas aeruginosa [38]): 16 µg/mL (≈ 28.5 µM)
- MIC (Klebsiella pneumoniae [39]): 0.5 µg/mL
- MIC (Escherichia coli [40]): 0.25 µg/mL
- Selectivity Index (Klebsiella pneumoniae [41]): 4
- Selectivity Index (Escherichia coli [42]): 4
- MIC (Pseudomonas aeruginosa [43]): 8 µg/mL (≈ 14.3 µM)
- MIC (Klebsiella pneumoniae [44]): 0.5 µg/mL (≈ 0.892 µM)
- MIC (Pseudomonas aeruginosa [45]): 16 µg/mL (≈ 28.5 µM)

Source: ChEMBL document CHEMBL4152188, “Design, synthesis and biological evaluation of C(4) substituted monobactams as antibacterial agents against multidrug-resistant Gram-negative bacteria” (Eur J Med Chem, 2018)
